Here are results for 13 compounds from ChEMBL document CHEMBL1123202, “Imidazo[4,5-c]pyridines (3-deazapurines) and their nucleosides as immunosuppressive and antiinflammatory agents” (1986).

Calls of active or inactive are those of the source. The calls are words filed in the database; no cut-off is given here.

Assay [1] concerns Rattus norvegicus. As to the kind of experiment: Dose required to produce an acute inflammatory response of the algal poly saccharide carrageenan into the pleural cavity of rat; IA is Inactive at 6 mg/kg. Set-up: dose 6 mg/kg. The format is functional, organism-based.
The species entered for another assay is Mus musculus. As to the kind of experiment: Compound was tested for inhibition of mouse connective tissue cell (L) growth at a concentration of 100 uM. It counts as functional. As to conditions: Mus musculus. In outline: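 D-98 (human sternal marrow) and L (mouse connective tissue) cells were cultured with compound at 100 µM, and growth inhibition was reported as %. Procedure per earlier publication.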

For a further assay, the system named is D98 (Homo sapiens). As to the kind of experiment: Compound was tested for inhibition of human sternal marrow cell (D98) growth at a concentration of 100 uM.
The subject of assay [2] is EL4. As to the kind of experiment: Inhibition of lymphocyte-mediated cytolysis at a concentration of 100 uM in [51Cr]- labelled EL4 leukemia cells. It counts as functional. As to conditions: Mus musculus.
Assay [3] deals with Rattus norvegicus. As to the kind of experiment: Dose required to produce an acute inflammatory response of the algal poly saccharide carrageenan into the pleural cavity of rat; IA is Inactive at 9 mg/kg. Set-up: dose 9 mg/kg. The format is functional, organism-based.
The species entered for assay [4] is Rattus norvegicus. The experiment in a line: Dose required to produce an acute inflammatory response of the algal poly saccharide carrageenan into the pleural cavity of rat. The format is functional.
The test system of assay [5] is EL4. As to the kind of experiment: Compound was tested for inhibition of lymphocyte-mediated cytolysis at a concentration of 50 uM in [51Cr]- labeled EL4 leukemia cells. It counts as functional. As to conditions: Mus musculus.
In assay [6] the test system is EL4. The experiment in a line: Compound was tested for inhibition of lymphocyte-mediated cytolysis at a concentration of 26 uM in [51Cr]- labeled EL4 leukemia cells. The format is functional. As to conditions: Mus musculus.

As a reminder, the ED50 is the dose at which the effect has come halfway, by size or by number of responders. A word on the inhibition: it is the drop in the measured response relative to a control, in per cent. A lower inhibition goes with a weak effect. Take `CNc1[nH]ccc2ncnc1-2`: the ED50 result in the assay on Rattus norvegicus [1] is “inactive”. In addition, the values for the inhibition at 100 µM in the assay listed under Mus musculus and in the assay with EL4 [2] were 6% and < 5%, respectively. Moreover, the inhibition in the assay on D98 (Homo sapiens) is 18%.
For `CCNc1nccc2c1ncn2C1O[C@H](CO)[C@@H](O)[C@H]1O` (some centres undefined), in that order: “inactive”, 20%, 8% and 4%.
For `CNc1nccc2c1ncn2C1O[C@H](CO)[C@@H](O)[C@H]1O` (some centres undefined), in that order: “inactive”, 21%, 11% and 8%.
In the same order, the values of `CCCCCCNc1nccc2c1ncn2C1O[C@H](CO)[C@@H](O)[C@H]1O` (some centres undefined) are “inactive”, 41%, 14% and 8%.
For the compound `OC[C@H]1O[C@@H](n2cnc3c(Cl)nccc32)C[C@@H]1O`, the inhibition at 100 µM in the assay listed under Mus musculus was 25%; with EL4 [2], < 5%. In the assay with Rattus norvegicus [3], the ED50 entry was “inactive”. In addition, the inhibition in the assay on D98 (Homo sapiens) came out at 5%.
For `C[C@H]1OC(n2cnc3c(N)nccc32)[C@H](O)[C@@H]1O` (some centres undefined), in that order: 4%, 32%, “inactive” and 18%.
`OC[C@H]1OC(n2cnc3c(Cl)nccc32)[C@H](O)[C@@H]1O` (some centres undefined): the inhibition at 100 µM in the assay filed under Mus musculus was 27%; in the assay with EL4 [2] it was < 5%. Besides, the ED50 entry in the assay with Rattus norvegicus [3] was “inactive”. Moreover, the inhibition in the assay with D98 (Homo sapiens) is 76%.
In the same order, the values of `[N-]=[N+]=Nc1[nH]ccc2ncnc1-2` are 20%, < 5%, “inactive” and 20%.
In the case of `CCCCCCNc1[nH]ccc2ncnc1-2`, the ED50 in the assay listed under Rattus norvegicus [4] is > 9 mg/kg. In addition, the figures for the inhibition at 100 µM in the assay filed under Mus musculus and in the assay on EL4 [2] were 82% and 100%, respectively. Also, the inhibition in the assay on D98 (Homo sapiens) amounted to 53%. In addition, the inhibition at 50 µM in the assay with EL4 [5] is 45%. Also, at 26 µM the inhibition in the assay with EL4 [6] was 0%.
In the case of `OCCNc1nccc2c1ncn2C1O[C@H](CO)[C@@H](O)[C@H]1O` (some centres undefined), in the assay with Rattus norvegicus [1], the ED50 entry was “inactive”. The figures for the inhibition at 100 µM in the assay filed under Mus musculus and with EL4 [2] were 3% and 6%, respectively. The compound also had an inhibition with D98 (Homo sapiens) of 0%.
For `CCNc1[nH]ccc2ncnc1-2`, in that order: “inactive”, 11%, < 5% and 3%.
As for `OC[C@H]1O[C@@H](n2cnc3c(S)nccc32)C[C@@H]1O`, the inhibition at 100 µM in the assay filed under Mus musculus was 8%; with EL4 [2], < 5%. The ED50 entry with Rattus norvegicus [3] was “inactive”. In the assay with D98 (Homo sapiens), the inhibition was 10%.
In the same order, the values of `[N-]=[N+]=Nc1nccc2c1ncn2[C@H]1C[C@H](O)[C@@H](CO)O1` are 12%, 13%, “inactive” and 4%.
